Laboratory results from paper PMC5010469 (Cancer research, 2016).

Assays:
Format in all cases: cell-based
WASF3 = test: Western blotting of WASF3 complex protein levels; details: MDA-MB-231 and Hs578T cells, western blot; Figure 4e
WASF3 complex = WASF3 complex (Homo sapiens, UniProt Q7L576); test: Immunoprecipitation of the WASF3 complex; details: IP of WASF3 from MDA-MB-231 cells, Figure 4f
MDA-MB-231 cells [1] = test: Cell proliferation assay; details: MDA-MB-231, NSC23766 treatment; Supplementary Figure 4
Hs578T cells [2] = test: Cell proliferation assay; details: NSC23766 treatment, Supplementary Figure 4
MDA-MB-231 cells [3] = test: Transwell invasion assay
In short: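 MDA-MB-231 breast cancer cells were obtained from ATCC and verified by SNP-CGH for characteristic cytogenetic changes. The panel included empty-vector parental cells and cells overexpressing full-length human NCKAP1 from a lentiviral vector. Cells were exposed to the RAC1-inhibitor test compound, with a dose series in one set. Invasion was read out in Transwell invasion assays run as previously described.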

Hs578T cells [4] = test: Transwell invasion assay; details: dose series, Figure 4d

WASF3 complex, sequence (Q7L576 whole entry, one chain of several): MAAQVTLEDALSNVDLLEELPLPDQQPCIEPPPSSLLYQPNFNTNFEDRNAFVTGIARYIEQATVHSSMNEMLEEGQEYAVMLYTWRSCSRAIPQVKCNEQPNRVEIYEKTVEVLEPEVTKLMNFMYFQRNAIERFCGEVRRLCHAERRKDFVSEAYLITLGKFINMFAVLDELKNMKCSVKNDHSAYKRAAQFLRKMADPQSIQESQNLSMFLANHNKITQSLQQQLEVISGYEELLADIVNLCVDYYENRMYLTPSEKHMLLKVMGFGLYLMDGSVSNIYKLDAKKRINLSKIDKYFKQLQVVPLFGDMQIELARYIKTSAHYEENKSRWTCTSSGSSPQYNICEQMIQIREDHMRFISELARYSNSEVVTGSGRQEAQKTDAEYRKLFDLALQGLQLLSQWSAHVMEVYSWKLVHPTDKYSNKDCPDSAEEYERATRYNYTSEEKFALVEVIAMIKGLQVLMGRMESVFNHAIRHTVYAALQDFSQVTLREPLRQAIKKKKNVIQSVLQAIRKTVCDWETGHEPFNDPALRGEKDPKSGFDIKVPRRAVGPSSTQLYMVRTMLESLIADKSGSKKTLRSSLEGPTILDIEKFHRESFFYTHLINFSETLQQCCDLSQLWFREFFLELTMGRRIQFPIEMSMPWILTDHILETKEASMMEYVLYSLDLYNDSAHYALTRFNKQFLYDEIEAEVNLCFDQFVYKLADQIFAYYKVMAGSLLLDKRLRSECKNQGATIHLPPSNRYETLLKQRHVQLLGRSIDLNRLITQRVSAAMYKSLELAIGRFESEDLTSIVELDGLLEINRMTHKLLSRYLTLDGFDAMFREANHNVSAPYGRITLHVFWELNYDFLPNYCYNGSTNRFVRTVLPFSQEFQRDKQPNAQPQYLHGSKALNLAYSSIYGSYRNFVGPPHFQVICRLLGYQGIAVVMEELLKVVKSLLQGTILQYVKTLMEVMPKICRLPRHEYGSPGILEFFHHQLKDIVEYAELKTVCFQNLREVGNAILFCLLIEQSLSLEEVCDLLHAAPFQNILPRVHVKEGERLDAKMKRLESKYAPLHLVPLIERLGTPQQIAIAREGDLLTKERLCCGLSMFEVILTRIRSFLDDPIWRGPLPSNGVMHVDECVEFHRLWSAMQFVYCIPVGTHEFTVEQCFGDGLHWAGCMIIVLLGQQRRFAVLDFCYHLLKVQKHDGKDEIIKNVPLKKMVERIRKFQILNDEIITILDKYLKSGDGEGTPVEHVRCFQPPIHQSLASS

RAC1 binding to the WASF3 complex (WASF3 complex; high dose 50 µM): significantly inhibited
WASF3 phosphorylation (WASF3 complex; high dose 50 µM): significantly inhibited
SMILES: CCN(CC)CCCC(C)Nc1nc(C)cc(Nc2ccc3nc(C)cc(N)c3c2)n1 (stereo not shown) [NSC23766]
protein levels of WASF3, NCKAP1 and RAC1 (WASF3): does not affect protein levels of either WASF3, NCKAP1 or RAC1
engagement of NCKAP1 with the WASF3 complex (WASF3 complex): does not disrupt engagement of NCKAP1 with the WASF3 complex
effect on cell proliferation (MDA-MB-231 cells [1]): without affecting cell proliferation
effect on cell proliferation (Hs578T cells [2]): without affecting cell proliferation
effect on invasion (MDA-MB-231 cells [3]; MDA-MB-231, dose series, Figure 4d): dose-dependent reduction in invasion
effect on invasion (MDA-MB-231 cells [3]; MDA-MB-231 cells overexpressing NCKAP1, Transwell, Figure 4h): significant reduction in invasion
effect on invasion (MDA-MB-231 cells [3]; MDA-MB-231 parental cells containing the empty vector (EV), Transwell, Figure 4h): significant reduction in invasion
effect on invasion (Hs578T cells [4]): dose-dependent reduction in invasion
